# Key:
# [1] = target: T1, Cytochrome P450 2A6 (Homo sapiens, UniProt P11509); test: Activity at recombinant CYP2A6 (unknown origin) expressed in baculovirus-infected insect cells assessed as enzyme-mediated drug depletion at 1 to 10 uM by LC-MS/MS analysis in presence of NADPH; type: ADME
# T1 sequence (P11509 whole entry): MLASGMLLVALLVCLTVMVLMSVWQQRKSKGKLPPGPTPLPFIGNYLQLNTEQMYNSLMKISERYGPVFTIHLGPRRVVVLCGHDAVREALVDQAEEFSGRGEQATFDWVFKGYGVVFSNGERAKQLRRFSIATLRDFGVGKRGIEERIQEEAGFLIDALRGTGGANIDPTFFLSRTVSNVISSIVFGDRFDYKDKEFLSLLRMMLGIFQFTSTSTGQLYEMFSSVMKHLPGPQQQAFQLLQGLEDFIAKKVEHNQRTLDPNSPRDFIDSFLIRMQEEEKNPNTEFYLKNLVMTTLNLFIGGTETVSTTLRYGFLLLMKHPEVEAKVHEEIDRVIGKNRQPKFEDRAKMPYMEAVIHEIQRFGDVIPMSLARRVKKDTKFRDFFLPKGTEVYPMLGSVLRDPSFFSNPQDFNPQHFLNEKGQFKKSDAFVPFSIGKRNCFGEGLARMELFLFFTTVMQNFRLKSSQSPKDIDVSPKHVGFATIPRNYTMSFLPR
# In short: (§1)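 BILR 402 (1 or 10 μM) with baculovirus/insect-cell recombinant CYPs, levels scaled to average liver content (1A2 2, 2A6 1, 2B6 0.1, 2C9 1.5, 2C19 1.5, 2D6 0.3, 3A4 5 pmol/mL). Buffer 0.1 M potassium phosphate, 5 mM MgCl2, pH 7.4; 2.5 mM NADPH; 37 °C. Non-transfected insect microsomes served as controls. Aliquots taken 0.5–30 min and acetonitrile-quenched; depletion measured by LC-MS/MS with isotope-labelled internal standard.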
# [2] = target: T2, Cytochrome P450 1A2 (Homo sapiens, UniProt P05177); test: Activity at recombinant CYP1A2 (unknown origin) expressed in baculovirus-infected insect cells assessed as enzyme-mediated drug depletion at 1 to 10 uM by LC-MS/MS analysis in presence of NADPH; type: ADME; in short: as §1
# T2 sequence (P05177 whole entry): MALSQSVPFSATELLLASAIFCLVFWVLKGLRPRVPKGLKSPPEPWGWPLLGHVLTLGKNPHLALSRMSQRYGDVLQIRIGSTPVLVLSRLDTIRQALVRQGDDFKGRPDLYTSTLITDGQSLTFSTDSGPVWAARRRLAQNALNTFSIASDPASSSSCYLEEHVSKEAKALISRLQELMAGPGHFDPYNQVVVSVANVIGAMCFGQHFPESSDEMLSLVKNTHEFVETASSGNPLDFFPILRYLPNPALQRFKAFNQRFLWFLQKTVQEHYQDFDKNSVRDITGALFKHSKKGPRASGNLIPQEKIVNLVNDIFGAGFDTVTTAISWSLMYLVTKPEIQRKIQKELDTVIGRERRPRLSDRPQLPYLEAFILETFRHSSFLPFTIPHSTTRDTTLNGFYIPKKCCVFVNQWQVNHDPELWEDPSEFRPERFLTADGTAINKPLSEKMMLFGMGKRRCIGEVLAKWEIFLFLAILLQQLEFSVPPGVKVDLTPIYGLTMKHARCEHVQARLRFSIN
structure (smiles),measurement,setting,value
CCN1c2ncc(CCOc3ccnc4ccccc34)cc2C(=O)N(C)c2cccnc21,Drug metabolism,[1],metabolite_not_detected
same,Drug metabolism,[2],metabolite_not_detected

# From ChEMBL document CHEMBL3525945, “Metabolic switching of BILR 355 in the presence of ritonavir. II. Uncovering novel contributions by gut bacteria and aldehyde oxidase” (Drug Metab Dispos, 2012)
